Hits are enriched below; roughly 2.4% of the tested compounds scored in any of these assays.
LMPTP inh: LMPTP phosphatase inhibitors, primary screen, biochemical, fluorescence intensity, uHTS. Low molecular weight phosphotyrosine protein phosphatase (Homo sapiens), P24666. recombinant LMPTP-A, OMFP fluorogenic substrate. inhibition, % at 20 µM. 0.22% of 360,000 active;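 active = compounds that cut the enzyme signal by at least half of the control window in the single-dose screen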;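 note: plate controls were DMSO wells with enzyme plus substrate for no effect and substrate without enzyme for full effect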
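Assay system: LMPTP-A phosphatase enzyme | Input: 0.625 nM enzyme | Also added: Fluorogenic phosphatase substrate OMFP at 400 µM final | Compound dosing: One test concentration per compound, 20 µM, with 3% DMSO overall | Schedule: 50 min enzyme reaction at room temperature, protected from light | Signal: Fluorescence intensity | Benchmarks: no-enzyme and uninhibited controls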
DNMT1 block: human DNMT1 methyltransferase inhibitors, primary screen, biochemical, molecular beacon, fluorescence, HinP1I cleavage, uHTS; DNA (cytosine-5)-methyltransferase 1 (Homo sapiens), P26358; inhibition (reported as % activation of signal), % at 10 µM; 0.83% of 360,000 active; AID 588458, 2011; in the data active = inhibition above about 50%
Scp1 inh: Scp-1 phosphatase inhibitors, primary screen, biochemical, colorimetric, uHTS; Recombinant Scp1, phosphopeptide, malachite green phosphate absorbance; Carboxy-terminal domain RNA polymerase II polypeptide A small phosphatase 1 (Homo …; inhibition, % at 20 µM; 0.88% of 340,000 active; AID 493091, 2011;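 active = inhibition above about 50% at 20 µM, limit read from the data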;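 note: plate controls were DMSO wells with enzyme for no effect and wells lacking enzyme for full effect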
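Test system: SCP-1 catalytic domain; Buffer or medium: Acidic Tris acetate buffer with magnesium and detergent; Also added: Phosphorylated 17-residue peptide substrate; Compound: single 20 µM dose, 1% DMSO; Schedule: enzyme reaction 45 min at room temperature, colour 5 min, stabilisation 30 min; Signal: Phosphate-binding colour reagent, absorbance read at 630 nm.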
SUMO1-SIM PPI: modulators of SUMO1 protein-protein interactions, primary screen, biochemical, uHTS | Small ubiquitin-related modifier 1 (Homo sapiens), P63165 | SUMO1 binding to a labelled peptide, TR-FRET, 1 h | inhibition, % at 20 µM | 0.33% of 360,000 active | AID 602429, 2012; in the data active = inhibition above about 37%
Target sequence (P63165 whole entry, looked up): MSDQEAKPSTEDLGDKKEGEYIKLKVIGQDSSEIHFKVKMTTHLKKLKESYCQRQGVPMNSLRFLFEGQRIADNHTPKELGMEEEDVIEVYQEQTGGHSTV
STEP inh: STEP phosphatase inhibitors, primary screen, biochemical, fluorescence intensity, uHTS; 0.25% of 360,000 active; inhibition, % at 20 µM; Tyrosine-protein phosphatase non-receptor type 5 (Homo sapiens), P54829; recombinant STEP, OMFP fluorogenic substrate;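 active = inhibition at 20 µM, scaled per plate between control wells, above about 37%, limit read from the data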;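 note: 0% = DMSO with enzyme and substrate and 100% = substrate only without enzyme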
Target sequence (P54829 whole entry, looked up): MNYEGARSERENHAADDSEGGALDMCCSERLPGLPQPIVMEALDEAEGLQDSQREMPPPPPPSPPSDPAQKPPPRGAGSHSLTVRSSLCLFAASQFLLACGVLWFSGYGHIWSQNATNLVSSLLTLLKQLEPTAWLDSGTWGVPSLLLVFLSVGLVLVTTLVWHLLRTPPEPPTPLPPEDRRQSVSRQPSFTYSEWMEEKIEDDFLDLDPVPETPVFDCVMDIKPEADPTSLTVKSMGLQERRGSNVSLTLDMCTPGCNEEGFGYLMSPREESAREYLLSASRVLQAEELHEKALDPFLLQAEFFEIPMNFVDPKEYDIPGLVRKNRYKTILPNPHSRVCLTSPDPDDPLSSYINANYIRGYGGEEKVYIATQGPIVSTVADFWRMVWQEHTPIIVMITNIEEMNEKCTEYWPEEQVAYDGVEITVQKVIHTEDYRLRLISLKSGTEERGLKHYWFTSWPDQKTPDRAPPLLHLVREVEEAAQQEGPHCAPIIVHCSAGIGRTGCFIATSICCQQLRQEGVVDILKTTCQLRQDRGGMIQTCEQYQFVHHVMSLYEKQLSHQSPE
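Material: STEP (striatal-enriched tyrosine phosphatase) enzyme, cell-free; Compound dosing: 20 µM single dose in 1% DMSO; Technique: fluorescence read at 480 nm ex / 540 nm em; Times: reaction 20 min, ambient temperature; Medium: 50 mM Bis-Tris pH 6.0 with 2.5 mM DTT and 0.005% Tween 20; Also added: OMFP at 25 µM.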
NadD block: inhibitors of S. aureus NadD, primary screen, biochemical, colorimetric, uHTS. Nicotinate-nucleotide adenylyltransferase NadD (Staphylococcus aureus N315). purified NadD enzyme, colorimetric absorbance read-out. inhibition, % at 20 µM. 0.78% of 360,000 active; in the data active = inhibition above about 26%
DNMT1 inh conf: DNMT1 methyltransferase inhibitor retest, confirmation, biochemical, molecular beacon, fluorescence, single concentration; DNMT1 molecular beacon HinP1I cleavage; inhibition, % at 10 µM; 8% of 2,300 active; AID 602385, 2012; shares compounds with DNMT1 block;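 active = average inhibition of at least 30% in the single-concentration confirmation test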
DNMT1 interf: counter-screen for DNMT1 inhibitors: spectral interference | shares compounds with DNMT1 block | DNMT1 molecular beacon spectral interference counterscreen, fluorescence 485/520 | activation (fluorescence interference), % at 10 µM | 1% of 2,300 active | AID 602387;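 active = activation of at least 30% at 10 µM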;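 note: DNMT1 catalytic domain with a HinP1I cleavage step and a FAM/dabcyl DNA beacon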
An asterisk follows results filed as active; . = not tested or not shown.

SMILES	LMPTP inh	DNMT1 block	Scp1 inh	SUMO1-SIM PPI	STEP inh	NadD block	DNMT1 inh conf	DNMT1 interf
FC(F)(F)c1cccc(-c2ccc(/C=N/Nc3nncc(-c4ccccc4)n3)o2)c1	-1.1	39.6	9.8	-1.6	-0.4	0.8	.	.
CCCn1c(N)c(NCCN2CCOCC2)c(=O)n(CC(=O)NCc2ccccc2)c1=O	-0.4	86.1*	-8.3	1.6	0.3	-9.8	8.9	7.3
Cc1ccc2[nH]c(=O)c(CN(Cc3ccc4c(c3)OCO4)Cc3nnnn3Cc3ccco3)cc2c1	6.7	9.0	1.1	20.7	-1.0	15.6	.	.
C[C@H](CO)N1C[C@H](C)[C@@H](CN(C)C)Oc2c(NC(=O)c3ccncc3)cccc2C1=O	-1.1	3.0	6.1	9.6	-2.2	-1.8	.	.
O=C(CSc1nc2ccccc2c(=O)n1-c1ccccc1)N1CCc2ccccc21	0.6	53.4*	2.8	2.7	5.7	-1.0	-1.7	-10.0
Cc1cnc2c(N)cc(C)c(C)c2c1	1.3	-8.4	.	-9.5	1.0	2.0	.	.
O=C(c1ccccc1)N1N=C(c2ccccc2)CC1c1cccs1 (stereo unspecified)	4.8	89.3*	-18.9	-1.5	1.3	-7.7	0.8	3.6
Cc1ccc(NC(=O)CCNS(=O)(=O)c2ccc3[nH]c(=O)oc3c2)cc1C	-1.9	1.2	4.5	4.0	1.4	-5.0	.	.
CC1(C)CC(=O)N(c2cc(Cl)cc(Cl)c2)C(=O)C1	-2.2	-0.2	-15.6	-2.0	-2.8	0.5	.	.
CCN(Cc1ccccc1)C(=O)Cn1c(=O)n(CC(=O)N2CCCCC2)c(=O)c2sccc21	-0.3	2.7	-7.4	0.7	1.6	2.8	.	.
Cc1ccccc1C(=O)Nc1ccc2c(C#N)c3nc4ccccc4nc3n2c1	10.6	66.3*	93.5*	26.3	-1.1	13.3	4.0	-3.0
CC1=C(C(=O)Nc2cccc(C(=O)N3CCC(C(N)=O)CC3)c2)SCCO1	-1.5	1.0	-0.9	-2.1	1.7	-2.1	.	.
CN(C)CCNCCCNc1c2ccccc2nc2cccc([N+](=O)[O-])c12	-6.4	6.5	-10.4	-98.3	-1.9	1.3	.	.
NC(=O)CC(NC(=O)Cc1ccc(Br)cc1)c1ccc(NCCc2ccc(Cl)cc2)c([N+](=O)[O-])c1 (stereo unspecified)	2.7	57.7*	-3.6	-4.3	3.0	-7.8	1.9	-1.5
CCOC(=O)c1c(NC(=O)COC(=O)Cn2c(C)nc3ccccc32)sc2c1CCCC2	26.6	65.0*	5.4	-8.6	10.4	1.9	5.3	0.6
CCNc1nc(NCC)nc(C(=O)NN)n1	-1.0	91.0*	-4.2	-2.0	0.4	2.8	4.9	6.4
Cc1nc(SCCC(C)C)c([N+](=O)[O-])[nH]1	-0.5	93.8*	2.5	-28.7	3.2	9.0	7.0	6.1
CN1OC[C@@H]2CN(C(=S)NCCc3ccccc3)[C@H](c3ccc(-n4ccnc4)cc3)C[C@@H]21	-0.3	5.0	.	-1.3	0.7	3.2	.	.
Cc1ccc(-n2nc3c4c(cccc4c2=O)-c2ccccc2-3)cc1	4.2	52.5*	-4.7	-5.8	2.1	10.6	2.4	0.0
O=C(N/N=C/C=C/c1ccccc1[N+](=O)[O-])c1cccs1	-1.1	-0.2	-8.2	-16.3	-4.6	-4.7	.	.
O=C(/C=C/c1ccco1)Nc1scc(-c2ccccc2)c1C(=O)O	4.4	81.6*	49.9	-4.7	18.8	-5.5	13.5	1.4
O=C(NCCc1ccco1)C(=O)NCC1OCCCN1S(=O)(=O)c1ccccc1 (stereo unspecified)	1.6	-1.3	5.8	6.6	0.3	3.0	.	.
COCCN(C(=O)COC(=O)/C=C/c1ccc(SC)cc1)c1c(N)n(Cc2ccccc2)c(=O)[nH]c1=O	-1.3	17.4	-1.7	-6.7	0.9	5.3	.	.
CS(=O)(=O)N(CC(=O)Nc1ccccc1Br)Cc1ccccc1	-0.8	1.8	-4.7	3.0	-2.7	0.7	.	.
O=C1C(=Cc2ccco2)CCCC1=Cc1ccco1	11.2	100.1*	66.5*	10.6	6.9	13.4	0.3	0.1
SMILES	LMPTP inh	DNMT1 block	Scp1 inh	SUMO1-SIM PPI	STEP inh	NadD block	DNMT1 inh conf	DNMT1 interf
COc1ccc(CCn2c(O)cc3nn(-c4nc5ccccc5s4)c(=O)c-3c2C)cc1	52.8*	78.8*	62.0*	13.6	11.4	72.7*	11.4	44.2*
C[C@H]1[C@@H](Cc2cc(Cl)cc(Cl)c2)N(c2ccccc2)c2ccccc2CN1Cc1ccccc1	1.4	.	.	-4.6	.	.	.	.
COc1cc(C2C(C#N)=C(N)Oc3cc(C)oc(=O)c32)cc(OC)c1OC (stereo unspecified)	-0.6	-0.7	-16.9	9.6	0.4	4.0	.	.
O=C(Nc1ccc(N2CCCC2)cc1)c1ccc(Br)o1	43.2	81.3*	-3.0	-6.9	4.0	43.6*	1.8	-0.8
O=C(N/N=C/c1cc(Br)c(Br)o1)C(O)c1ccccc1 (stereo unspecified)	4.8	76.8*	35.2	-1.3	3.7	0.9	3.3	2.4
Cc1cc(OC(=O)C(C)(C)C)c([N+](=O)[O-])c(=O)[nH]1	-0.7	2.8	-10.4	-1.0	-3.7	0.3	.	.
CCc1nn(CC(=O)NCCCc2ccccc2)c(=O)c2cc3cc(F)ccc3n12	3.0	50.9*	-4.7	5.1	1.4	2.5	-0.1	-0.5
COc1ccc(CCNc2ccc(C(CC(N)=O)NC(=O)Cc3ccc(Br)cc3)cc2[N+](=O)[O-])cc1 (stereo unspecified)	1.0	55.5*	-5.8	-9.1	4.9	-1.3	-0.7	-4.3
COc1ccc(S(=O)(=O)NCc2cccnc2)cc1OC	-1.1	56.2*	-5.0	0.9	-0.2	1.9	1.3	0.5
Cc1cccc(-n2ccc(=O)c(C(=O)Nc3ccc(S(=O)(=O)Nc4nccs4)cc3)n2)c1	4.6	-1.5	-5.2	5.7	1.8	16.8	.	.
COc1cc(/C=C(/C#N)c2nc3ccccc3[nH]2)ccc1OCC(=O)Nc1ccccc1C	3.5	52.0*	-7.7	1.3	0.0	12.7	-0.8	-0.6
COc1ccccc1C(=O)NCc1ccccn1	-1.5	2.3	-12.9	4.7	-0.1	-4.6	.	.
COc1ccccc1-c1nnc(NC(=O)c2ccc3c(c2)OCO3)s1	3.3	54.8*	-4.1	2.2	0.3	2.0	1.7	-4.6
